Assay [1] relates to Pseudomonas aeruginosa. Briefly: Antimicrobial activity against nagZ gene-deficient Pseudomonas aeruginosa PAO1 after 18 hrs by Etest. Particulars: PAO1, 18 h. The format is functional. The procedure, abridged:
(§1)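 Strains are P. aeruginosa PAO1 and its insertional nagZ-inactivated derivative. MICs were read from Etest strips on Mueller-Hinton agar, following the manufacturer's recommendations. Each determination was done in triplicate.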

Assay [2] deals with Pseudomonas aeruginosa. The assay is described as follows: Antimicrobial activity against Pseudomonas aeruginosa PAO1 after 18 hrs by Etest. The format is functional. Particulars: PAO1, 18 h. The procedure, abridged: as §1
The test system of assay [3] is Pseudomonas aeruginosa. The assay is described as follows: Antimicrobial activity against Pseudomonas aeruginosa PAO1 harboring deltaampD::lox deltaampDh2::lox delta ampDh3::lox after 18 hrs by Etest in presence of beta-lactamase inhibitor Tazobactam. The format is functional. Particulars: PAO1, 18 h.
Assay [4] deals with Pseudomonas aeruginosa. The assay is described as follows: Antimicrobial activity against nagZ gene-deficient Pseudomonas aeruginosa PAO1 after 18 hrs by Etest in presence of beta-lactamase inhibitor Tazobactam. The format is functional. Particulars: PAO1, 18 h. The method, boiled down: as §1
Assay [5] concerns Pseudomonas aeruginosa. The assay is described as follows: Antimicrobial activity against Pseudomonas aeruginosa PAO1 harboring deltaampD::lox deltaampDh2::lox deltaampDh3::lox deltanagZ::Gm after 18 hrs by Etest. The format is functional. Particulars: PAO1, 18 h. The procedure, abridged:
(§2)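 Etest strips on Mueller-Hinton agar plates, run per the manufacturer's recommendations; MICs determined in triplicate.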

Assay [6] concerns Pseudomonas aeruginosa. The assay is described as follows: Antimicrobial activity against Pseudomonas aeruginosa PAO1 harboring deltaampD::lox deltaampDh2::lox delta ampDh3::lox after 18 hrs by Etest. The format is functional. Conditions: PAO1, 18 h. The method, boiled down:
as §2

The subject of assay [7] is Pseudomonas aeruginosa. Briefly: Antimicrobial activity against Pseudomonas aeruginosa PAO1 after 18 hrs by Etest in presence of beta-lactamase inhibitor Tazobactam. The format is functional. Particulars: PAO1, 18 h. The procedure, abridged: as §1
Assay [8] relates to Pseudomonas aeruginosa. Briefly: Antimicrobial activity against Pseudomonas aeruginosa PAO1 harboring deltaampD::lox deltaampDh2::lox deltaampDh3::lox deltanagZ::Gm after 18 hrs by Etest in presence of beta-lactamase inhibitor Tazobactam. The format is functional. Particulars: PAO1, 18 h.
Assay [9] concerns Pseudomonas aeruginosa. Briefly: Ratio of MIC for Pseudomonas aeruginosa PAO1 harboring deltaampD::lox deltaampDh2::lox deltaampDh3::lox deltanagZ::Gm in presence of beta-lactamase inhibitor Tazobactam to MIC for nagZ gene-deficient Pseudomonas aeruginosa PAO1 in presence of beta-lactamase inhibitor Tazobactam. The format is functional.
For another assay, the target named is Beta-hexosaminidase (Pseudomonas aeruginosa (strain ATCC 15692 / PAO1 / 1C / PRS 101 / LMG12228), UniProt Q9HZK0). Briefly: Inhibition of Pseudomonas aeruginosa PAO1 nagZ gene after 1.5 hrs by fluorescence spectrophotometry. The method, boiled down:
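Cultures in Mueller-Hinton broth were grown at 37°C to OD600 ~0.5, diluted to 0.25 and grown 1.5 h more. Cells were PBS-washed and sonicated. Lysate protein (15 μg) was incubated with 2 mM 4-MUGlcNAc in PBS pH 7.4 at 37°C for 1–8 h, then quenched with glycine-NaOH pH 10.7. 4-MU fluorescence was read at ex 360/em 450 nm, in triplicate, with heat-denatured lysate controls.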

Assay [10] relates to Pseudomonas aeruginosa. Briefly: Antimicrobial activity against Pseudomonas aeruginosa PAO1 after 18 hrs by using 30 ug/disk by agar diffusion method in presence of 0.5 mM nagZ inhibitor EtBuPUG. The format is functional. The method, boiled down:
(§3)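 Cultures grown in Mueller-Hinton broth at 37°C to OD600 ~0.5, pelleted, resuspended in 2 ml broth and streaked on Mueller-Hinton agar. […] Inhibition zone diameter measured after overnight incubation at 37°C. Triplicate determinations.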

Assay [11] relates to Pseudomonas aeruginosa. Briefly: Antimicrobial activity against ampDDh2 gene-deficient Pseudomonas aeruginosa PAO1 after 18 hrs by broth microdilution method in presence. The format is functional. Particulars: PAO1, 18 h. The procedure, abridged:
(§4)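 Wells are then inoculated with 100 μl culture and incubated 18 h at 37°C. The MIC is the lowest concentration with no growth. Triplicate determinations.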

The test system of assay [12] is Pseudomonas aeruginosa. Briefly: Antimicrobial activity against Pseudomonas aeruginosa PAO1 harboring deltaampD::lox deltaampDh2::lox delta ampDh3::lox and plasmid pUCP27 after 18 hrs by Etest. The format is functional. Particulars: PAO1, 18 h. The method, boiled down: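 Etest strips on Mueller-Hinton agar supplemented with 75 μg/ml tetracycline to maintain the vector or complementation plasmid, run per the manufacturer's recommendations; triplicate determinations.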

The subject of assay [13] is Pseudomonas aeruginosa. The assay is described as follows: Antimicrobial activity against ampDDh2 gene-deficient Pseudomonas aeruginosa PAO1 after 18 hrs by broth microdilution method in presence of 0.5 mM nagZ inhibitor EtBuPUG. The format is functional. Conditions: PAO1, 18 h. The procedure, abridged:
as §4

Assay [14] concerns Pseudomonas aeruginosa. The assay is described as follows: Antimicrobial activity against ampDh3 gene-deficient Pseudomonas aeruginosa PAO1 after 18 hrs by broth microdilution method in presence. The format is functional. Conditions: PAO1, 18 h. The procedure, abridged:
as §4

The test system of assay [15] is Pseudomonas aeruginosa. Briefly: Antimicrobial activity against ampDh2 and ampDh3 gene-deficient Pseudomonas aeruginosa PAO1 after 18 hrs by broth microdilution method in presence of 0.5 mM nagZ inhibitor EtBuPUG. The format is functional. Particulars: PAO1, 18 h. The procedure, abridged:
as §4

Assay [16] concerns Pseudomonas aeruginosa. The assay is described as follows: Antimicrobial activity against ampDh2 gene-deficient Pseudomonas aeruginosa PAO1 after 18 hrs by broth microdilution method in presence of 0.5 mM nagZ inhibitor EtBuPUG. The format is functional. Conditions: PAO1, 18 h. The procedure, abridged:
as §4

Assay [17] deals with Pseudomonas aeruginosa. Briefly: Antimicrobial activity against Pseudomonas aeruginosa PAO1 after 18 hrs by broth microdilution method. The format is functional. Particulars: PAO1, 18 h. The method, boiled down:
(§5)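 CLSI broth microdilution in cation-adjusted Mueller-Hinton medium with serial β-lactam dilutions. Each well holds 200 μl broth inoculated with ~10⁴ cells from starter cultures at OD600 ~0.5. Plates shaken at 37°C for 18 h. The MIC is read as the lowest antibiotic concentration showing no growth. Triplicate determinations.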

In assay [18] the test system is Pseudomonas aeruginosa. The assay is described as follows: Antimicrobial activity against ampDh2 gene-deficient Pseudomonas aeruginosa PAO1 using 30 ug/disk by agar diffusion method in presence of 0.5 mM nagZ inhibitor EtBuPUG. The format is functional. The procedure, abridged:
as §3

Assay [19] relates to Pseudomonas aeruginosa. The assay is described as follows: Antimicrobial activity against ampDDh3 gene-deficient Pseudomonas aeruginosa PAO1 after 18 hrs by broth microdilution method in presence of 0.5 mM nagZ inhibitor EtBuPUG. The format is functional. Particulars: PAO1, 18 h. The procedure, abridged:
as §4

In assay [20] the test system is Pseudomonas aeruginosa. Briefly: Antimicrobial activity against ampDDh2 and ampDh3 gene-deficient Pseudomonas aeruginosa PAO1 after 18 hrs by broth microdilution method in presence of 0.5 mM nagZ inhibitor EtBuPUG. The format is functional. Particulars: PAO1, 18 h. The method, boiled down: as §4
Assay [21] relates to Pseudomonas aeruginosa. The assay is described as follows: Antimicrobial activity against ampD gene-deficient Pseudomonas aeruginosa PAO1 after 18 hrs by broth microdilution method in absence of EtBuPUG. Particulars: PAO1, 18 h.
The test system of assay [22] is Pseudomonas aeruginosa. Briefly: Antimicrobial activity against ampD gene-deficient Pseudomonas aeruginosa PAO1 after 18 hrs by broth microdilution method in presence of 0.5 mM nagZ inhibitor EtBuPUG. The format is functional. Conditions: PAO1, 18 h. The procedure, abridged: as §4
The test system of assay [23] is Pseudomonas aeruginosa. The assay is described as follows: Antimicrobial activity against ampDh3 gene-deficient Pseudomonas aeruginosa PAO1 after 18 hrs by broth microdilution method in presence of 0.5 mM nagZ inhibitor EtBuPUG. The format is functional. Particulars: PAO1, 18 h. The method, boiled down:
as §4

For assay [24], the system named is Pseudomonas aeruginosa. Briefly: Antimicrobial activity against nagZ gene-deficient Pseudomonas aeruginosa PAO1 after 18 hrs by broth microdilution method. The format is functional. Particulars: PAO1, 18 h. The procedure, abridged: as §5
The test system of assay [25] is Pseudomonas aeruginosa. Briefly: Antimicrobial activity against ampDDh2 and ampDh3 gene-deficient Pseudomonas aeruginosa PAO1 after 18 hrs using […] by agar diffusion method. The format is functional. The method, boiled down: as §3
In assay [26] the test system is Pseudomonas aeruginosa. The assay is described as follows: Antimicrobial activity against ampDh2 and ampDh3 gene-deficient Pseudomonas aeruginosa PAO1 after 18 hrs by broth microdilution method. The format is functional. Particulars: PAO1, 18 h. The method, boiled down: as §4
Assay [27] relates to Pseudomonas aeruginosa. Briefly: Antimicrobial activity against ampDh2 gene-deficient Pseudomonas aeruginosa PAO1 after 18 hrs by broth microdilution method in absence of EtBuPUG. Particulars: PAO1, 18 h.
Assay [28] deals with Pseudomonas aeruginosa. Briefly: Antimicrobial activity against ampDDh3 gene-deficient Pseudomonas aeruginosa PAO1 after 18 hrs by broth microdilution method in presence. Conditions: PAO1, 18 h. The format is functional. The procedure, abridged:
as §4

For assay [29], the system named is Pseudomonas aeruginosa. Briefly: Antimicrobial activity against Pseudomonas aeruginosa PAO1 after 18 hrs by broth microdilution method in presence of 0.5 mM nagZ inhibitor EtBuPUG. Particulars: PAO1, 18 h. The format is functional. The method, boiled down: as §4

In brackets after ≈: the same amount, converted by molar mass.

Beta-hexosaminidase, sequence (Q9HZK0 whole entry): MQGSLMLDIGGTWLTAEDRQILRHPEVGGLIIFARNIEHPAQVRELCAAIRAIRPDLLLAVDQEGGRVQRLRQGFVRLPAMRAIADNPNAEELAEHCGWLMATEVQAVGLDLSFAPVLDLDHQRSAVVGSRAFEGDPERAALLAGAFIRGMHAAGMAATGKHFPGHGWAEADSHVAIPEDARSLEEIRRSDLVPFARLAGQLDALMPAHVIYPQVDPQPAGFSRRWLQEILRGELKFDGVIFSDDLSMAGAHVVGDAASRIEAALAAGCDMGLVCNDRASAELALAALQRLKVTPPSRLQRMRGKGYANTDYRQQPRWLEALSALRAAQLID

With `CCN1CCN(C(=O)N[C@@H](C(=O)N[C@@H]2C(=O)N3[C@@H]2SC(C)(C)[C@@H]3C(=O)O)c2ccccc2)C(=O)C1=O` [PIPERACILLIN], the MIC with Pseudomonas aeruginosa [1] is 1 µg/mL (≈ 1.93 µM); in the assay on Pseudomonas aeruginosa [2], 1 µg/mL (≈ 1.93 µM); in the assay on Pseudomonas aeruginosa [3] it was at least 256 µg/mL; with Pseudomonas aeruginosa [4] it was 1.5 µg/mL; against Pseudomonas aeruginosa [5], 24 µg/mL (≈ 46.4 µM); in the assay with Pseudomonas aeruginosa [6], over 256 µg/mL. In addition, the figures for the minimal inhibitory concentration (MIC) with Pseudomonas aeruginosa [7] and in the assay on Pseudomonas aeruginosa [8] were 1 µg/mL and 16 µg/mL, respectively. The Ratio in the assay on Pseudomonas aeruginosa [9] stood at 10.
Consider `CCC(CC)C(=O)N[C@H]1/C(=N/OC(=O)Nc2ccccc2)O[C@H](CO)[C@@H](O)[C@@H]1O`, for which the affinity on Beta-hexosaminidase, expressed as Ki, was 3.5 µM.
With `C[C@H]1[C@H](NC(=O)/C(=N\OC(C)(C)C(=O)O)c2csc(N)n2)C(=O)N1S(=O)(=O)O` [AZTREONAM], the “inhibition zone (IZ)” value is reported as 15.1 mm in the assay with Pseudomonas aeruginosa [10], 14 mm in the assay with Pseudomonas aeruginosa [18] and 10.7 mm with Pseudomonas aeruginosa [25]. The MIC is 16 µg/mL (≈ 36.7 µM) in the assay with Pseudomonas aeruginosa [11]; 6 µg/mL (≈ 13.8 µM) in the assay on Pseudomonas aeruginosa [12]; 8 µg/mL in the assay with Pseudomonas aeruginosa [13]; 1.5 µg/mL (≈ 3.44 µM) with Pseudomonas aeruginosa [14]; 0.25 µg/mL in the assay on Pseudomonas aeruginosa [15]; 0.25 µg/mL with Pseudomonas aeruginosa [16]. In addition, the MIC is 1 µg/mL (≈ 2.3 µM) against Pseudomonas aeruginosa [17]; 8 µg/mL in the assay with Pseudomonas aeruginosa [19]; 12 µg/mL in the assay with Pseudomonas aeruginosa [20]; 6 µg/mL (≈ 13.8 µM) with Pseudomonas aeruginosa [21]; 3 µg/mL with Pseudomonas aeruginosa [22]; 0.75 µg/mL with Pseudomonas aeruginosa [23]. Also, the MIC against Pseudomonas aeruginosa [5] amounted to 4 µg/mL (≈ 9.19 µM); in the assay with Pseudomonas aeruginosa [24], 0.25 µg/mL (≈ 0.574 µM); with Pseudomonas aeruginosa [26], 0.5 µg/mL (≈ 1.15 µM); in the assay with Pseudomonas aeruginosa [27] it was 1 µg/mL (≈ 2.3 µM); against Pseudomonas aeruginosa [28], 16 µg/mL (≈ 36.7 µM); with Pseudomonas aeruginosa [29], 0.25 µg/mL.

The record behind these values is ChEMBL document CHEMBL1649427, “Inactivation of the glycoside hydrolase NagZ attenuates antipseudomonal beta-lactam resistance in Pseudomonas aeruginosa” (Antimicrob Agents Chemother, 2009).
